Calls of active or inactive are those of the source.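 How the source made its calls, unless noted: active means NADPH fluorescence slope more negative than the mean of all samples by about 3 SD, 99.7% confidence; inactive means the rest.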
Tests used:
[1] = inhibitors of TNFa-induced NFkB p65 translocation, primary screen, imaging, HUVEC, MLSMR starter and 10KST1 sets (AID 438;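 active means inhibition above 20% together with a positive visual image hit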;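 further: compound added about 3h40 before a 20 min TNFalpha stimulation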;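 on inhibition: signal is the nuclear over cytoplasmic p65 intensity ratio per well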); conditions: HUVEC TNFa-induced p65 nuclear translocation; cell count: measured here: nuclei count (cytotoxicity indicator), at 2.08 µM; inhibition: at 2 µM, stronger effect = higher value, 0% TNFa-plus-vehicle, 100% no-TNFa wells
[2] = endothelial E-selectin expression blockers – imaging, HUVEC, immunofluorescence, MLSMR starter and 10KST1 sets, primary screen (AID 487;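 active means visually confirmed hit in the image check and inhibition above 20%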;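 on inhibition: signal is fraction of cell area covered by stained E-selectin grains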;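 on nuclei count: 100% = median nuclei count of all wells on the same plate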); conditions: HUVEC TNFalpha-induced E-selectin immunofluorescence imaging, at 2 µM; inhibition: stronger effect = higher value; nuclei count: measured here: cell number, toxicity
[3] = Primary imaging screen for DUSP6 inhibitors that restore phospho-Erk in transfected HeLa cells, chemical complementation (AID 609;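 active means compounds giving at least 50% inhibition in the cell-based MKP-3 phosphatase rescue imaging test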;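 on inhibition: phospho-Erk level distribution per well compared with pooled transfected vehicle control wells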); conditions: HeLa MKP-3 transfected, phospho-Erk imaging KS statistic, at 10 µM, cells stimulated with TPA for 15 min
[4] = biological target: Dual specificity protein phosphatase 6 (Homo sapiens) (UniProt Q16828); test: as above; conditions: HeLa MKP-3 transfected, phospho-Erk imaging KS statistic; at 10 µM; stronger effect = higher value; cells stimulated with TPA for 15 min
[5] = biological target: Voltage-gated potassium channel subunit beta-2 (Rattus norvegicus) (UniProt P62483); test: inhibitors of rat Kvbeta2 reductase activity – biochemical, NADPH fluorescence, primary screen (AID 622;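 active means fluorescence slope higher than the sample average by over 3 SD, cut at about -0.22 in these data, passing the limit was not always enough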;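 further: slope of raw intensity against log time taken from 70 to 1610 s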); conditions: recombinant KvBeta, 4-cyanobenzaldehyde reduction, at 10 µM, stronger effect = higher value
[6] = biological target: Voltage-gated potassium channel subunit beta-2 (Rattus norvegicus) (UniProt P62483); test: enhancers of rat Kvbeta2 NADPH turnover – biochemical, NADPH fluorescence, primary screen (AID 623); conditions: Recombinant KvBeta, NADPH fluorescence decrease slope, 10 min; at 10 µM; stronger effect = lower value;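 further: fluorescence intensity change per second fitted from 20 to 320 s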
[7] = biological target: Alpha-2C adrenergic receptor (Homo sapiens) (UniProt P18825); test: compounds altering alpha2C-coupled GIRK flux – cell-based, HEK293 alpha2C/GIRK1/2, thallium flux, primary screen (AID 624;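 active means fluorescence slope after compound addition differing from the mean of all screened samples at 99.7% confidence, in either direction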;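 further: slope of fluorescence ratio to pre-addition baseline per second over 15 to 24 s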); conditions: thallium flux BTC fluorescence, at 10 µM, actives lie on both sides
[8] = inhibitors of larval lipid processing in zebrafish, primary screen, whole organism, PED6 fluorescence, gall bladder and intestine (AID 686;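 active means a full or partial loss of lipid-probe fluorescence in the fish gall bladder, intestine or both, judged by eye; inactive means no fluorescence loss, or compound toxic to the fish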;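 further: larvae 5 to 7 days old with five fish per well; signal comes from phospholipase A2 cleavage of quenched PED6 carried via bile; overnight exposure to compound and PED6 before scoring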); conditions: Zebrafish larvae PED6 lipid processing, fluorescence scoring; screened at 20 µM (by protocol)
Method in brief: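 system = live zebrafish larvae aged 5-7 days, whole organism | probe or stimulus = ingested quenched lipid PED6 at 100 nM | doses = 20 µM single dose | timing = overnight exposure | detection = fluorescence microscopy with visual scoring of gall bladder and intestine | read-out = visual per-well fluorescence inhibition score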

[9] = loss of swimming-algae plug formation – whole organism, Chlamydomonas reinhardtii, WT vs cilia-less mutant, absorbance, 96-well, primary screen (AID 463189;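 active means inhibition at or above 50% relative to wild type and mutant plate controls; inactive means inhibition below 50%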;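 further: 0% = wild type cc124 cells in DMSO and 100% = ciliumless bld1 mutant cells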); conditions: Chlamydomonas reinhardtii gravitaxis, OD600 absorbance, 2 days; at 10 µM; stronger effect = higher value
[10] = measured here: cell density z-score
[11] = measured here: nuclear c-Myc green intensity z-score
[12] = measured here: nuclear pErk red intensity z-score, stronger effect = higher value

Chain of Alpha-2C adrenergic receptor (Homo sapiens) (P18825 whole entry, looked up): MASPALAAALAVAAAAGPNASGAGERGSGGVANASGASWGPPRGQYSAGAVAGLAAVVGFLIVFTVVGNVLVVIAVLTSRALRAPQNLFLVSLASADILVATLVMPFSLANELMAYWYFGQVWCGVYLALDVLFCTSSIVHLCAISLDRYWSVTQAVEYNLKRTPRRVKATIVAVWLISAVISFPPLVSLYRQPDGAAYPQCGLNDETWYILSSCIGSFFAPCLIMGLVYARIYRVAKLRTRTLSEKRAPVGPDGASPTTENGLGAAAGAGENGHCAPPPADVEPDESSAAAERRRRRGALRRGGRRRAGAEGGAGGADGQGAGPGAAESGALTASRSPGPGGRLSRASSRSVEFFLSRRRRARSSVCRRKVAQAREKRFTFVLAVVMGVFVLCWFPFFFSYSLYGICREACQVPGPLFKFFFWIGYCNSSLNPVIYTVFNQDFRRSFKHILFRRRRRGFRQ
Chain of Voltage-gated potassium channel subunit beta-2 (Rattus norvegicus) (P62483 whole entry, looked up): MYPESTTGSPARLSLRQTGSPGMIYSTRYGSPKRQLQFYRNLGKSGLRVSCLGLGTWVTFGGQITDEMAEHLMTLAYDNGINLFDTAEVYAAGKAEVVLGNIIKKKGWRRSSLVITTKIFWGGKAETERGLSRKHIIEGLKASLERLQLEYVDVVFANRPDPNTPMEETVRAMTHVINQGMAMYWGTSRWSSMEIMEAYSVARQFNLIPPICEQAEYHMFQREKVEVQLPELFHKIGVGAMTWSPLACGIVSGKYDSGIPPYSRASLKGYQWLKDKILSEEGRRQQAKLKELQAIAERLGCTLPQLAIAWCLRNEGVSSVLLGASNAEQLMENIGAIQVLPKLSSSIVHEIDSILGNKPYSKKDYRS
Chain of Dual specificity protein phosphatase 6 (Homo sapiens) (Q16828 whole entry, looked up): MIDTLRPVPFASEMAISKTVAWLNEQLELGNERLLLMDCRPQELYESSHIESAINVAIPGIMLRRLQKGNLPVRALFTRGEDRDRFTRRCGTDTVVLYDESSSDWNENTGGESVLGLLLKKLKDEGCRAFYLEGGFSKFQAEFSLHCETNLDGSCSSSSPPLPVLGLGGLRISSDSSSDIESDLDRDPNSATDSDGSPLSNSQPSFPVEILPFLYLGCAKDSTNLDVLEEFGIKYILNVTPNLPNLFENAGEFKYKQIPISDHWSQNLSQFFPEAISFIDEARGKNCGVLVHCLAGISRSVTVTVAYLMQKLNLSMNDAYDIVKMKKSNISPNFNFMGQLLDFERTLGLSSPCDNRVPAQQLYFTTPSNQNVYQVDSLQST

Compound	cell count [1]	inhibition [1]	inhibition [2]	nuclei count [2] [%]	z-score [3, 10]	z-score [3, 11]	z-score [3, 12]	inhibition [4]	fluorescence slope [5]	NADPH fluorescence slope [6]	slope [7]	outcome [8]	inhibition [9]
COc1ccccc1N1CCN(C2CCN(C(=O)c3cc(OC)c(OC)c(OC)c3)CC2)CC1	454	-8.3% (inactive)	-122% (inactive)	170	0.498	-1.6	1.25	-3.95% (inactive)	-0.32 (inactive)	2.2e-05 (inactive)	0.0055 (inactive)	inactive	-0.971% (inactive)
CCc1nnc(NC(=O)c2c(O)c3c([nH]c2=O)CCCC3)s1	332	-15.4% (inactive)	-91.6% (inactive)	154	0.462	-0.342	-0.281	-7.01% (inactive)	-0.391 (inactive)	-0.000158 (inactive)	0.00514 (inactive)	inactive	8.98% (inactive)
O=S(=O)(O)c1nc2ccccc2n1Cc1ccc(Cl)cc1Cl	405	-4.7% (inactive)	-102% (inactive)	149	-0.945	0.195	-1.66	20.8% (inactive)	-0.337 (inactive)	-1.5e-05 (inactive)	0.00557 (inactive)	inactive	27.2% (inactive)
CCc1c(C)c(C#N)c2nc3ccccc3n2c1-n1nc(C)cc1C	609	-2.3% (inactive)	-51.2% (inactive)	140	-0.4	1.4	-0.335	7.93% (inactive)	-0.352 (inactive)	-7.9e-05 (inactive)	0.00552 (inactive)	inactive	-13.6% (inactive)
COC(=O)c1ccc(Nc2cc(C)nc(-c3ccccc3O)n2)cc1	598	-2.7% (inactive)	-66.3% (inactive)	140	0.899	0.0889	-0.242	1.9e-07% (inactive)	-0.106 (inactive)	2.6e-07 (inactive)	0.00449 (inactive)	inactive	17.7% (inactive)
COc1cc(-c2nn3c(-c4ccccn4)nnc3s2)cc(OC)c1OC	600	-13.9% (inactive)	-249% (inactive)	171	1.12	-1.51	0.045	-2.47% (inactive)	-0.449 (inactive)	-0.000128 (inactive)	0.00656 (inactive)	inactive	13.6% (inactive)
COC(=O)c1c(NC(=O)c2nn(C)cc2Cl)sc2c1CCCC2	650	4.5% (inactive)	-19.9% (inactive)	179	-0.637	-1.15	1.29	2.46% (inactive)	-0.389 (inactive)	-3.5e-05 (inactive)	0.00842 (inactive)	inactive	23.3% (inactive)
CCc1ccc(NC(=O)CSC2=C(C#N)C(c3ccco3)C3=C(CCCC3=O)N2)cc1 (stereo not drawn)	461	-1.3% (inactive)	-13.8% (inactive)	117	-0.838	1.11	0.462	5.57% (inactive)	-0.501 (inactive)	-8.3e-05 (inactive)	0.00507 (inactive)	inactive	-1.64% (inactive)
COc1ccc2oc(=O)c(-c3nc(C)cs3)cc2c1	523	-9.3% (inactive)	-79.5% (inactive)	135	-0.969	0.963	1.41	-2.07% (inactive)	-0.302 (inactive)	-3.5e-05 (inactive)	0.00534 (inactive)	inactive	26.4% (inactive)
O=C(c1ccco1)N1CCN(CCOCCOc2cccc3ccccc23)CC1	473	-5.4% (inactive)	-81.6% (inactive)	121	-1.67	-0.183	1.98	-2.07% (inactive)	-0.504 (inactive)	-0.000107 (inactive)	0.00477 (inactive)	inactive	16.4% (inactive)
Oc1c(C=NCc2ccncc2)sc2ccccc12	666	-11.1% (inactive)	-63.6% (inactive)	177	-0.185	0.688	2.15	-4.27% (inactive)	-0.425 (inactive)	-6.8e-05 (inactive)	0.00509 (inactive)	inactive	-6.05% (inactive)
CS(=O)(=O)CCC(C(=O)n1nnc2ccccc21)N1C(=O)c2ccccc2C1=O (stereo not drawn)	342	-6.4% (inactive)	-46.5% (inactive)	134	0.823	-0.696	-1.53	3.42% (inactive)	-0.419 (inactive)	-5.5e-05 (inactive)	0.00572 (inactive)	inactive	26% (inactive)
Oc1ccc(Br)cc1CNn1cnnc1	501	-5.8% (inactive)	-3.9% (inactive)	122	-0.232	1.89	1.27	-1.75% (inactive)	-0.454 (inactive)	-2.5e-06 (inactive)	0.0058 (inactive)	inactive	16.1% (inactive)
CCCSC1=C(C#N)C(c2ccc(OC)cc2)C2=C(CC(C)(C)CC2=O)N1 (stereo not drawn)	364	-8.4% (inactive)	-74.2% (inactive)	160	1.35	-0.891	0.22	-4.59% (inactive)	-0.439 (inactive)	-0.000144 (inactive)	0.00555 (inactive)	inactive	15.5% (inactive)
Cc1c([C@H]2[C@@H](CC#N)C2(C)C)c2ccccc2n1C	637	-3.8% (inactive)	-51.3% (inactive)	153	-0.588	0.872	0.83	-6.48% (inactive)	-0.536 (inactive)	-9.2e-05 (inactive)	0.00537 (inactive)	inactive	11.5% (inactive)
Cc1cc(C)c(NC(=O)OCCN2CCOCC2)c(C)c1	581	-17.3% (inactive)	-82.2% (inactive)	168	-0.0769	-0.6	1.06	3.56% (inactive)	-0.468 (inactive)	-7.1e-05 (inactive)	0.00577 (inactive)	inactive	19.8% (inactive)
Cc1ccccc1OCc1nc2ccccc2c(=O)n1NC(=O)c1ccco1	346	-13.7% (inactive)	-57% (inactive)	104	0.846	0.49	-1.53	19.3% (inactive)	-0.498 (inactive)	-1.5e-05 (inactive)	0.00616 (inactive)	inactive	24.1% (inactive)
COc1ccc(/C(O)=C2\C(=O)C(=O)N(c3cc(C)on3)C2c2cccc(OC)c2OC)cc1C (stereo not drawn)	531	-1.2% (inactive)	-148% (inactive)	129	-0.589	1.28	0.634	1.75% (inactive)	-0.5 (inactive)	-2.6e-05 (inactive)	0.00468 (inactive)	inactive	-15.3% (inactive)
COc1ccc(Nc2oc(-c3cccs3)nc2C#N)cc1	383	2.9% (inactive)	-134% (inactive)	142	1.97	-0.949	-1.32	15% (inactive)	-0.352 (inactive)	-1.7e-05 (inactive)	0.00524 (inactive)	inactive	16% (inactive)
CC1(C)CC(=O)C2=C(C1)N(Cc1ccco1)C(=O)C2(NC(=O)c1cccnc1)C(F)(F)F (stereo not drawn)	499	-8.6% (inactive)	-131% (inactive)	136	-1.48	-1.13	0.615	3.5% (inactive)	-0.492 (inactive)	-6.7e-05 (inactive)	0.00643 (inactive)	inactive	0.823% (inactive)
CCCOc1ccc(/C(O)=C2/C(=O)C(=O)N(CCN3CCOCC3)C2c2ccccc2)cc1 (stereo not drawn)	365	-10.5% (inactive)	-132% (inactive)	144	-0.109	0.153	0.743	-0.159% (inactive)	-0.426 (inactive)	-6.6e-05 (inactive)	0.00576 (inactive)	inactive	-3.19% (inactive)
Cc1ccc(S(=O)(=O)N2CCN(c3nc(C)c4c(c3C#N)CC(C)(C)OC4)CC2)cc1	645	-13.9% (inactive)	9.7% (inactive)	182	1	-1.7	0.0451	22.7% (inactive)	-0.471 (inactive)	-0.000183 (inactive)	0.0077 (inactive)	inactive	110% (active)
CCNC(=O)Nn1c(C)nnc1C	604	5% (inactive)	15.6% (inactive)	129	-0.49	0.191	-0.43	-8.27% (inactive)	-0.469 (inactive)	-0.000298 (inactive)	0.00578 (inactive)	inactive	7.13% (inactive)
CN(C)C=C1C(=O)c2ccccc2C1=O	574	-5.6% (inactive)	-153% (inactive)	132	-0.195	-0.125	-0.0657	11.9% (inactive)	-0.423 (inactive)	-4.2e-05 (inactive)	0.00438 (inactive)	inactive	60.8% (active)
COc1cc(C2C3C(=O)N(c4ccc(F)cc4)C(=O)C3ON2c2ccccc2)ccc1O (stereo not drawn)	470	-13.5% (inactive)	-60% (inactive)	137	-1.73	-0.628	0.0709	-13.3% (inactive)	-0.498 (inactive)	-3.2e-05 (inactive)	0.00461 (inactive)	inactive	16.5% (inactive)
CCCOc1ccc(C(C)=O)cc1CSCCC#N	298	-26.4% (inactive)	-186% (inactive)	136	-0.222	-1.52	0.779	7.01% (inactive)	-0.462 (inactive)	-0.000379 (inactive)	0.00586 (inactive)	inactive	17.2% (inactive)

Source: PubChem BioAssay
